Counter-ions that a name gives are not always drawn.

The subject of experiment [1] is Escherichia coli. The experiment can be described thus: Inhibition of Escherichia coli MurA assessed as residual activity at 100 uM using UNAG and PEP as substrate preincubated for 30 mins in presence of UNAG followed by PEP addition and measured after 15 mins in presence of 5 mM cysteine by malachite green colorimetric assay relative to control. The conditions noted are these: time 45.0 min. A digest of the protocol:
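MurA from E. coli, with the enzyme diluted in Hepes pH 7.8 containing cysteine (15 mM in buffer, giving 5 mM in incubation). Preincubated with UNAG and compound for 30 min at 37 °C, then PEP added and reacted 15 min at 37 °C. Phosphate read by malachite green at 650 nm. Duplicates; residual activity is versus DMSO control.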

The test system of experiment [2] is Escherichia coli. Description: Inhibition of Escherichia coli MurA assessed as residual activity at 100 uM using UNAG and PEP as substrate preincubated for 30 mins in presence of UNAG followed by PEP addition and measured after 15 mins by malachite green colorimetric assay relative to control. To be noted: time 45.0 min.
Experiment [3] in a line: Inhibition of Staphylococcus aureus MurA expressed in Escherichia coli using UNAG and PEP as substrate preincubated for 30 mins in presence of UNAG followed by PEP addition and measured after 15 mins by malachite green colorimetric assay. The gist of the method:
(§1)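 IC50 from MurA (E. coli or S. aureus) residual activities at seven compound concentrations. Conditions: 30 min preincubation with UNAG at 37 °C, then PEP, 15 min at 37 °C, in 50 mM Hepes pH 7.8, 0.005% Triton X-114 and 5% DMSO. Malachite green read at 650 nm. Values are means of duplicates.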

A further experiment has as its system Staphylococcus aureus. The experiment can be described thus: Inhibition of Staphylococcus aureus MurA expressed in Escherichia coli assessed as residual activity at 100 uM using UNAG and PEP as substrate preincubated for 30 mins in presence of UNAG followed by PEP addition and measured after 15 mins by malachite green colorimetric assay relative to control. To be noted: time 45.0 min.

A short description of experiment [4]: Inhibition of recombinant cathepsin X (unknown origin) expressed in Pichia pastoris assessed as residual activity at 100 uM using Abz-Fek(Dnp)-OH as substrate preincubated for 30 mins under shaking in presence of 5 mM cysteine followed by substrate addition relative to control. The conditions noted are these: Homo sapiens.
Experiment [5] can be described thus: Inhibition of Escherichia coli MurA using UNAG and PEP as substrate preincubated for 30 mins in presence of UNAG followed by PEP addition and measured after 15 mins by malachite green colorimetric assay. A digest of the protocol: as §1
Experiment [6] has as its target Cathepsin B (Homo sapiens) (UniProt P07858). Description: Inhibition of recombinant cathepsin B (unknown origin) endopeptidase activity expressed in Escherichia coli assessed as residual activity at 100 uM using Z-RR-AMC as substrate preincubated for 30 mins under shaking in presence of 5 mM cysteine followed by substrate addition relative to control.
Experiment [7] shares this target. Description: Inhibition of recombinant cathepsin B (unknown origin) exopeptidase activity expressed in Escherichia coli assessed as residual activity at 100 uM using Abz-GIVRAK(Dnp)-OH as substrate preincubated for 30 mins under shaking in presence of 5 mM cysteine followed by substrate addition relative to control.
In experiment [8] the test system is Escherichia coli. Description: Inhibition of Escherichia coli MurA assessed as residual activity at 25 uM using UNAG and PEP as substrate preincubated for 30 mins in presence of UNAG followed by PEP addition and measured after 15 mins by malachite green colorimetric assay relative to control.
In experiment [9] the test system is Escherichia coli. Description: Inhibition of Escherichia coli MurA assessed as residual activity at 1 mM using UNAG and PEP as substrate preincubated for 30 mins in presence of UNAG followed by PEP addition and measured after 15 mins by malachite green colorimetric assay relative to control. To be noted: time 45.0 min.

By IC50 is commonly meant the concentration at which inhibition is half-maximal. `COc1cc2c(cc1OC)CN(C(=O)CCl)CC2`: the Activity in the experiment with Escherichia coli [1] worked out at 98%; with Escherichia coli [2], 61%; in the experiment with Staphylococcus aureus, 54%; in [4], 97%. Also, the half-inhibitory concentration (IC50) in experiment [3] stood at 171 µM; in experiment [5], 141 µM.

Take `COc1ccccc1C(=O)CBr`: the Activity turned out to be 90% in experiment [6]; 100% in the experiment with Escherichia coli [1]; 3% in the experiment on Escherichia coli [2]; 4% with Staphylococcus aureus; 74% in [4]; 55% in [7]. Moreover, the IC50 in experiment [3] amounted to 1.82 µM; in [5], 0.384 µM.

Regarding `O=c1[nH]sc2ccccc12`, the Activity turned out to be 100% in experiment [6]; 99% with Escherichia coli [1]; 2% with Escherichia coli [2]; 0% in the experiment on Staphylococcus aureus; 100% in [4]; 96% in [7]. For the same molecule, the IC50 is 0.926 µM in experiment [3] and 1.1 µM in experiment [5].

With `O=C1C=CC(=O)N1C1CCCCC1`, the Activity in experiment [6] is 96%; with Escherichia coli [1], 100%; with Escherichia coli [2], 1%; in the experiment on Escherichia coli [8], 85%; in the experiment on Staphylococcus aureus it was 0.3%; in [4], 96%. Moreover, the Activity in experiment [7] was found to be 89%. The IC50 in experiment [3] is 0.652 µM; in experiment [5], 0.554 µM.

In the case of `COc1cc(NC(=O)CCl)cc(OC)c1`, the Activity in experiment [6] was found to be 90%; in the experiment on Escherichia coli [1] it was 96%; in the experiment with Escherichia coli [2], 61%; in the experiment on Staphylococcus aureus, 52%; in experiment [4], 84%; in experiment [7] it was 87%.

Take `O=C(CCl)N1CCC(Cc2ccccc2)CC1`: the figures for the Activity (in [6]; in the experiment on Escherichia coli [1]; in the experiment with Staphylococcus aureus) were 78%, 99% and 55%, respectively.

With `O=C(CCl)c1ccccc1` [PHENACYL CHLORIDE], the Activity in [6] is 63%; in the experiment on Escherichia coli [1] it was 93%; with Escherichia coli [2], 3%; in the experiment with Staphylococcus aureus, 7%; in [4] it was 86%; in [7] it was 34%. Moreover, the IC50 stood at 3.02 µM in experiment [3] and 2.25 µM in experiment [5].

Turning to `O=C(CCl)Nc1ccccc1`, the Activity was found to be 100% in experiment [6]; 95% in the experiment with Escherichia coli [1]; 100% in the experiment on Escherichia coli [2]; 59% with Staphylococcus aureus; 99% in experiment [4]; 88% in experiment [7].

For `FC(F)(F)c1cccc(N=C=S)c1`, the Activity was determined as 100% in [6]; 99% in the experiment with Escherichia coli [1]; 3% with Escherichia coli [2]; 9% in the experiment with Staphylococcus aureus; 87% in experiment [4]; 97% in experiment [7]. In addition, the IC50 in experiment [3] was 53 µM; in experiment [5], 28 µM.

In the case of `C/C=C/C(=O)OC`, the Activity is 100% in experiment [6]; 96% in the experiment on Escherichia coli [1]; 41% with Escherichia coli [2]; 66% with Staphylococcus aureus; 84% in experiment [4]; 97% in experiment [7]. For the same molecule, the IC50 in [5] was 227 µM.

Regarding `N#C/C=C/C(F)(F)F`, the Activity in [6] was determined as 100%; in the experiment with Escherichia coli [1], 100%; in the experiment with Escherichia coli [2] it was 47%; in the experiment on Staphylococcus aureus, 81%; in experiment [4] it was 86%; in experiment [7] it was 88%. The Activity in the experiment with Escherichia coli [9] stood at 100%. For the same molecule, the IC50 in experiment [5] turned out to be 95 µM.

`O=C(CCl)Nc1cc(C(F)(F)F)cc(C(F)(F)F)c1`: the Activity in [6] amounted to 75%; with Escherichia coli [1], 80%; in the experiment on Staphylococcus aureus, 96%; in experiment [4], 96%. Also, the half-maximal inhibitory concentration (IC50) in [3] worked out at 100 µM; in experiment [5] it was 75 µM.

With `O=C1C=CC(=O)N1Cc1ccccc1`, the Activity came out at 100% in [6]; 99% in the experiment with Escherichia coli [1]; 2% in the experiment with Escherichia coli [2]; 0% with Staphylococcus aureus; 96% in [4]; 87% in experiment [7]. Also, the 50% inhibitory concentration (IC50) worked out at 1.04 µM in [3] and 0.565 µM in [5].

On to `CCOC(=O)C#Cc1ccccc1`, for which the Activity in [6] stood at 85%; in the experiment on Escherichia coli [1], 99%; in the experiment with Escherichia coli [2], 75%; in the experiment with Staphylococcus aureus, 67%; in [4], 92%; in [7], 70%.

Take `C/C=N/Nc1cc2ccccc2cn1`: the Activity in experiment [6] worked out at 100%; with Escherichia coli [1], 100%; in the experiment on Escherichia coli [2], 99%; in the experiment on Staphylococcus aureus, 54%; in experiment [4] it was 79%; in experiment [7], 100%.

For the molecule `C[C@@H]1O[C@@H]1P(=O)(O)O`, the Activity in the experiment with Escherichia coli [8] is 3%.

For the molecule `S=C=NCc1ccccc1` [BENZYL ISOTHIOCYANATE], the Activity in [6] came to 75%; in the experiment on Escherichia coli [1] it was 100%; in the experiment on Escherichia coli [2], 3%; in the experiment with Staphylococcus aureus, 41%; in experiment [4], 22%; in experiment [7], 18%. Moreover, the IC50 in experiment [5] was 3.7 µM.

Consider `C=CC(=O)Nc1cc(C(F)(F)F)cc(C(F)(F)F)c1`, for which the Activity came out at 100% in the experiment on Escherichia coli [1], 72% in the experiment on Staphylococcus aureus, 92% in experiment [4] and 86% in the experiment on Escherichia coli [9]. Besides, the IC50 in experiment [5] worked out at 164 µM.

In the case of `Cc1ccc(S)cc1`, the Activity was found to be 100% in experiment [6]; 94% with Escherichia coli [1]; 6% with Escherichia coli [2]; 23% with Staphylococcus aureus; 100% in experiment [4]; 67% in experiment [7]. The IC50 in [3] worked out at 7.83 µM; in experiment [5], 1.25 µM.

With `O=C(CBr)c1ccccc1`, the Activity was found to be 83% in experiment [6]; 94% in the experiment with Escherichia coli [1]; 2% in the experiment with Escherichia coli [2]; 7% in the experiment with Staphylococcus aureus; 75% in experiment [4]; 27% in experiment [7].

`C/C=C/C#N`: the Activity in experiment [6] turned out to be 100%; in the experiment on Escherichia coli [1], 100%; in the experiment on Escherichia coli [2], 100%; with Staphylococcus aureus, 97%; in experiment [4], 90%; in experiment [7] it was 87%.

Consider `CC#CC(=O)OCC`, for which the Activity in [6] worked out at 96%; with Escherichia coli [1], 100%; with Escherichia coli [2] it was 82%; in the experiment on Staphylococcus aureus, 91%; in experiment [4] it was 96%; in experiment [7], 84%.

As to `S=C=Nc1ccccc1` [PHENYLISOTHIOCYANATE], the Activity in [6] came to 100%; in the experiment on Escherichia coli [1], 91%; in the experiment with Escherichia coli [2] it was 53%; in the experiment on Staphylococcus aureus it was 75%; in experiment [4], 67%; in [7], 98%. Also, the IC50 in experiment [5] is 90 µM.

With `COC(=O)/C=C/C(=O)OC` [DIMETHYL FUMARATE], the Activity in [6] is 100%; in the experiment with Escherichia coli [1], 90%; in the experiment on Escherichia coli [2], 50%; with Staphylococcus aureus, 82%; in [4], 89%; in experiment [7], 100%. Moreover, in the experiment on Escherichia coli [9], the Activity turned out to be 88%. Also, in experiment [5], the 50% inhibitory concentration (IC50) amounted to 172 µM.

Regarding `COc1ccc(N=C=S)cc1`, the Activity in [6] was 100%; in the experiment on Escherichia coli [1], 94%; in the experiment on Escherichia coli [2], 33%; in the experiment with Staphylococcus aureus, 91%; in experiment [4], 55%; in experiment [7], 99%. The concentration for half-maximal inhibition (IC50) in experiment [5] was 45 µM.

For `C=CS(=O)(=O)c1ccccc1` [(ETHENYLSULFONYL)BENZENE], the Activity in experiment [6] came out at 100%; in the experiment on Escherichia coli [1], 96%; with Escherichia coli [2] it was 12%; with Staphylococcus aureus it was 30%; in [4], 93%; in experiment [7], 87%. For the same molecule, the IC50 in experiment [3] was 34 µM; in [5], 15 µM.
